Source: ChEMBL document CHEMBL1124174, “Substituted benzamides. 1. Potential nondopaminergic antagonists of chemotherapy-induced nausea and emesis” (J Med Chem, 1988)
“And” between values parts separate entries of the source, which are not always exact repeats. Equal values may be shown once.

How the values were obtained:
[1] = biological target: D(2) dopamine receptor (Canis lupus familiaris) (UniProt Q9GJU1); assay: In vivo antagonism activity against dopamine D2 receptor was measured as emesis in dog when administered subcutaneously; format: functional, organism-based
Sequence of D(2) dopamine receptor (Canis lupus familiaris) (Q9GJU1 whole entry): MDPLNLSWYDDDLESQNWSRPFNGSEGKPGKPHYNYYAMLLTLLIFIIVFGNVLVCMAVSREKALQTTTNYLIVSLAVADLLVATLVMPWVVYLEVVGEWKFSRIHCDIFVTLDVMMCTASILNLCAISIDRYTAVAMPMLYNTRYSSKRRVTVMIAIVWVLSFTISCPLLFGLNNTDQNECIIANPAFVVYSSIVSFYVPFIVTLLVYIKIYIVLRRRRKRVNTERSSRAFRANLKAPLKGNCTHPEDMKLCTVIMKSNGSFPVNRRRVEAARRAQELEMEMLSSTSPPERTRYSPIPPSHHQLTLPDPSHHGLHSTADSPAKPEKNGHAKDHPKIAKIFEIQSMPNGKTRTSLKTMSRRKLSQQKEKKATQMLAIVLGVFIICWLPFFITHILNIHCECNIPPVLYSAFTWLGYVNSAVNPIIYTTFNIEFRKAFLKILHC

[2] = biological target: D(2) dopamine receptor (Rattus norvegicus, UniProt P61169); assay: In vitro antagonistic activity against Dopamine receptor D2 was evaluated for the inhibition of [3H]spiperone binding
Sequence of D(2) dopamine receptor (P61169 whole entry): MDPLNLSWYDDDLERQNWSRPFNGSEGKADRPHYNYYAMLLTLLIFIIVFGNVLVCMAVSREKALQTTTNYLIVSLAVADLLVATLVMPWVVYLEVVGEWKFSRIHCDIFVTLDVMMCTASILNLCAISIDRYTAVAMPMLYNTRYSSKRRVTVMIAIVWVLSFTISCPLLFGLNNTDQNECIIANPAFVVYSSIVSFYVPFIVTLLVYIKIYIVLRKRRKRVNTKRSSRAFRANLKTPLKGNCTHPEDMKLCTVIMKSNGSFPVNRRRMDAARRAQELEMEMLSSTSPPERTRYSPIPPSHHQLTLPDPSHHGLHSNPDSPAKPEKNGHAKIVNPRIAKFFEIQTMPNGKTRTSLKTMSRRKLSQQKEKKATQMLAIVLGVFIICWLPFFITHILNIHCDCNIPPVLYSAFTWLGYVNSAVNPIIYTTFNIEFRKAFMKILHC
In short: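 Rat striatal membranes were prepared by differential centrifugation in 50 mM Tris pH 7.4 at 4 °C. Membrane protein (10 mg) was incubated 15 min at 37 °C with 0.1 nM [3H]spiperone and varying competitor concentrations. Buffer: 50 mM Tris HCl pH 7.5, 0.1% ascorbic acid, pargyline, 120 mM NaCl, 5 mM KCl, 2 mM CaCl2, 1 mM MgCl2. (+)-Butaclamol defined nonspecific binding. Bound ligand was collected by filtration and scintillation counted. IC50 by log-logit regression.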

[3] = test system: Mustela putorius furo; assay: In vivo antagonism of cisplatin-induced emesis in ferret measured as emetic episodes, twice the dose of 1 mg/kg and in 3 ferrets; format: functional
In short: (§1)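 Nonfasted castrated male Fitch ferrets (1–1.5 kg) had jugular catheters implanted ≥48 h earlier under anesthesia. Compounds or saline were given iv twice, 5 min before and 90 min after cisplatin (12 mg/kg iv; 12 mg/mL in warm 0.9% saline). Emesis was observed up to 4 h; events within 1 min counted as one episode. Results were given as mean emetic episodes and % protection versus a pooled historical/concurrent control. t test versus saline.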

[4] = test system: Mustela putorius furo; assay: In vivo antagonism of cisplatin-induced emesis in ferret measured as percentage protection for twice the dose of 1 mg/kg and in 3 ferrets; format: functional; in short: as §1
[5] = biological target: D(2) dopamine receptor (Rattus norvegicus) (UniProt P61169); assay: In vivo antagonism activity against D2 receptor was measured as stereotypy in rat when administered subcutaneously; format: functional, organism-based
Sequence of D(2) dopamine receptor (Rattus norvegicus) (P61169 whole entry): as above
In short: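 Male Long Evans rats (275 g) were dosed sc in dilute aqueous HCl (pH 4.5-5.5) 30 min before apomorphine (1 mg/kg sc).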

[6] = biological target: D(2) dopamine receptor (Rattus norvegicus) (UniProt P61169); assay: In vivo antagonistic activity against dopamine D2 receptor was measured as catalepsy in rat when administered subcutaneously; format: functional, organism-based
In short: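 Male Long Evans rats (275 g) received graded sc doses in dilute aqueous HCl (pH 4.5-5.5). They were observed 180 min for catalepsy, scored when the animal stayed stationary ≥15 s on a four-cork template.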

[7] = test system: Mustela putorius furo; assay: In vivo antagonism of cisplatin-induced emesis in ferret measured as emetic episodes, twice the dose of 3 mg/kg and in 3 ferrets; format: functional; in short: as §1
[8] = test system: Mustela putorius furo; assay: In vivo antagonism of cisplatin-induced emesis in ferret measured as percentage protection for twice the dose of 3 mg/kg and in 3 ferrets; format: functional; in short: as §1
[9] = test system: Canis familiaris; assay: In vivo antagonism of cisplatin-induced emesis in dog measured as percentage protection for twice the dose of 0.3 mg/kg in 2 dogs; format: functional, Canis lupus familiaris
In short: (§2)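 Nonfasted mature male or female beagles were dosed sc twice, 30 min before and 120 min after cisplatin (3 mg/kg iv; 3 mg/mL in warm 0.9% saline, used immediately). Emesis was observed up to 5 h; events within 2 min counted as one episode. Results were given as mean emetic episodes and % protection versus a dynamic control (historical and concurrent saline means pooled). t test versus saline.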

[10] = test system: Canis familiaris; assay: In vivo antagonism of cisplatin-induced emesis in dog measured as emetic episodes, twice the dose of 0.3 mg/kg in 2 dogs; format: functional, Canis lupus familiaris; in short: as §2
[11] = test system: Canis familiaris; assay: In vivo antagonism of cisplatin-induced emesis in dog measured as emetic episodes, twice the dose of 1 mg/kg in 2 dogs; format: functional, Canis lupus familiaris; in short: as §2
[12] = test system: Canis familiaris; assay: In vivo antagonism of cisplatin-induced emesis in dog measured as percentage protection for twice the dose of 1 mg/kg in 2 dogs; format: functional, Canis lupus familiaris; in short: as §2
[13] = test system: Mustela putorius furo; assay: In vivo antagonism of cisplatin-induced emesis in ferret measured as percentage protection for twice the dose of 0.3 mg/kg and in 3 ferrets; format: functional; in short: as §1
[14] = test system: Mustela putorius furo; assay: In vivo antagonism of cisplatin-induced emesis in ferret measured as emetic episodes, twice the dose of 0.3 mg/kg and in 3 ferrets; format: functional; in short: as §1

| SMILES | ED50 [1] [mg/kg] | IC50 [2] [nM] | Emetic episodes [3] | Protection [4] [%] | ED50 [5] [mg/kg] | ED50 [6] [mg/kg] | Emetic episodes [7] | Protection [8] [%] | Protection [9] [%] | Emetic episodes [10] | Emetic episodes [11] | Protection [12] [%] | other results |
| --- | --- | --- | --- | --- | --- | --- | --- | --- | --- | --- | --- | --- | --- |
| CCN(CC)CCNC(=O)c1cc(Cl)c(N)cc1OCC(O)Cc1ccccc1 (configuration not stated) | > 3 | > 1000 | 3.3 | 54 | > 40 | > 40 |  |  |  |  |  |  |  |
| CCN(CC)CCNC(=O)c1cc(Cl)c(N)cc1OCCOCCOC | > 3 | > 1000 | 4.3 | 39 | > 40 | > 40 | 1.7 | 76 |  |  |  |  |  |
| CCN(CC)CCNC(=O)c1cc(Cl)c(N)cc1OCC(=O)C(C)C | > 3 | > 1000 | 4 | 44 | > 40 | > 40 |  |  | 44 | 3 |  |  |  |
| CCN(CC)CCNC(=O)c1cc(Cl)c(N)cc1OC(C)/C(C)=N/O (configuration not stated) | > 3 | > 1000 | 4.3 | 44 | > 40 | > 40 |  |  |  |  |  |  |  |
| CCN(CC)CCN1CCOc2cc(N)c(Cl)cc2C1=O | > 3 | > 1000 | 6 | 14 | > 40 | > 40 |  |  |  |  |  |  |  |
| C=CCC(Oc1cc(N)c(Cl)cc1C(=O)NCCN(CC)CC)C(C)=O (configuration not stated) | > 3 | > 1000 | 1.7 |  | > 40 | > 40 | 2.3 | 68 |  |  | 6 | 52 | Protection [3]: 76% |
| CCN(CC)CCNC(=O)c1cc(Cl)c(N)cc1OC1CCCC1=O (configuration not stated) | > 3 | > 1000 | 5.7 | 21 | > 40 | > 40 |  |  |  |  |  | 87 |  |
| CCN(CC)CCNC(=O)c1cc(Cl)c(N)cc1OCc1ccccn1 | > 3 | > 1000 | 2.3 | 67 | > 40 | > 40 | 1 | 86 |  |  |  |  |  |
| CCN(CC)CCNC(=O)c1cc(Cl)c(N)cc1OC1CCCC[C@H]1O (some centres not stated) |  | > 1000 |  |  | > 40 | > 40 | 2.7 | 64 | 64 | 4.5 | 0 | 100 |  |
| CCC(=O)C(C)Oc1cc(N)c(Cl)cc1C(=O)NCCN(CC)CC (configuration not stated) | > 3 | > 1000 | 1.3 | 82 | > 40 | > 40 |  |  | 84 | 2 |  |  |  |
| CCN(CC)CCNC(=O)c1cc(Cl)c(N)cc1OCC(C)(C)O | > 3 | > 1000 | 3 |  | > 40 | > 40 | 1.3 |  |  |  |  |  | Protection ([4]; 1 mg/kg): 84% and 57% |
| CCC(Oc1cc(N)c(Cl)cc1C(=O)NCCN(CC)CC)C(C)=O (configuration not stated) | > 3 | > 1000 | 2.3 | 68 | > 40 | > 40 |  |  |  | 3 | 0.5 | 96 |  |
| CCN(CC)CCNC(=O)c1cc(Cl)c(N)cc1OC(C)C(C)O (stereo in doubt; 8g,h) |  | > 1000 |  |  |  |  |  |  |  |  |  |  | Protection ([9]; 0.3 mg/kg): 96%; Emetic episodes ([10]; 0.3 mg/kg): 0.5; Emetic episodes ([7]; 3 mg/kg): 1.3; Emetic episodes ([3]; 1 mg/kg): 1.7; Protection ([4]; 1 mg/kg): 75%; Protection ([8]; 3 mg/kg): 80% |
| CCCC(=O)COc1cc(N)c(Cl)cc1C(=O)NCCN(CC)CC | > 3 | > 1000 | 0.7 | 90 | > 40 | > 40 |  |  | 84 | 2 |  |  |  |
| CCN(CC)CCNC(=O)c1cc(Cl)c(N)cc1OCCC(C)O (configuration not stated) | > 3 | > 1000 | 2 | 73 | > 40 | > 40 |  |  | 32 | 8 |  |  |  |
| CCN(CC)CCN1C(=O)c2cc(Cl)c(N)cc2OC(C)=C1C | > 3 | > 1000 |  |  | > 40 | > 40 |  |  | 37 | 7.5 |  |  | Protection ([13]; 0.3 mg/kg): 95% and 67% |
| CCN(CC)CCNC(=O)c1cc(Cl)c(N)cc1OCC(C)O (configuration not stated) | > 3 | > 1000 | 4.5 | 36 | > 40 | > 40 | 1 | 86 | 68 | 3 | 0 | 100 |  |
| CCN(CC)CCNC(=O)c1cc(Cl)c(N)cc1OC/C(C)=N/O | > 3 | > 1000 |  |  | > 40 | > 40 | 0 | 100 |  |  | 2.5 | 79 |  |
| CCN(CC)CCNC(=O)c1cc(Cl)c(N)cc1OC1CCCC[C@@H]1O (some centres not stated) | > 3 | > 1000 |  |  | > 40 | > 40 | 3 | 60 |  |  | 4 | 66 |  |
| CCN(CC)CCNC(=O)c1cc(Cl)c(N)cc1OC1CCCC[C@@H]1OC (some centres not stated) | > 3 | > 1000 | 2.3 | 69 | > 40 | > 40 | 0.7 | 91 |  |  | 10 | 15 | Protection [13]: 42%; Emetic episodes [14]: 4.3 |
